From ChEMBL document CHEMBL3352188, “Synthesis, antimicrobial and molecular docking studies of enantiomerically pure N-alkylated β-amino alcohols from phenylpropanolamines” (2014)

Key:
Staphylococcus aureus [1] = assay: Antimicrobial activity against […] Staphylococcus aureus MTCC 96 at 1 mg/disc after 24 hrs by disc diffusion assay; assay type: functional
How it was run: (§1)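 Disc diffusion on Mueller Hinton agar. Inoculum was grown in MHB for 24 h at 37 °C, swabbed onto the plates and dried for 10 min. Discs with 1 mg compound were left 30 min at room temperature for diffusion, then incubated at 37 °C for 24 h. Inhibition zone was read in mm; run twice. Solvent was the negative control, streptomycin the positive control.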

Klebsiella aerogenes [2] = assay: Bactericidal activity against Enterobacter aerogenes MTCC 111 after 24 hrs by two fold dilution method; assay type: functional; conditions: MTCC 111, 24 h
How it was run: (§2)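 Tubes held 5 mL MHB with two-fold dilutions from 1000 to 7.81 µg/mL and were inoculated with 5 × 10^5 to 1 × 10^6 cells in 0.1 mL MHB, incubated without shaking. Turbidity was checked at 20 h, tubes vortexed and re-incubated 4 h.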

Staphylococcus aureus [3] = assay: Antimicrobial activity against methicillin-resistant Staphylococcus aureus MTCC 96 after 24 hrs by two fold dilution method; assay type: functional; conditions: MTCC 96, 24 h
How it was run: (§3)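 Broth two-fold serial dilution in 96-well plates from 1000 to 7.81 µg/mL, compound in DMSO (2%). Inoculum was grown in MHB for 24 h at 37 °C; plates were incubated 24 h at 37 °C. 5 µL of broth was spotted onto MHA; MIC was the lowest concentration with no visible growth on agar. Streptomycin was the positive control.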

Klebsiella pneumoniae [4] = assay: Antimicrobial activity against Klebsiella pneumoniae MTCC 109 at 1 mg/disc after 24 hrs by disc diffusion assay; assay type: functional; how it was run: as §1
Micrococcus luteus [5] = assay: Antimicrobial activity against Micrococcus luteus MTCC 106 after 24 hrs by two fold dilution method; assay type: functional; conditions: MTCC 106, 24 h; how it was run: as §3
Candida albicans [6] = assay: Fungicidal activity against Candida albicans MTCC 227 after 48 to 72 hrs by two fold dilution method; assay type: functional
Micrococcus luteus [7] = assay: Bactericidal activity against Micrococcus luteus MTCC 106 after 24 hrs by two fold dilution method; assay type: functional; conditions: MTCC 106, 24 h; how it was run: as §2
Proteus vulgaris [8] = assay: Antimicrobial activity against Proteus vulgaris MTCC 1771 at 1 mg/disc after 24 hrs by disc diffusion assay; assay type: functional; how it was run: as §1
Salmonella typhimurium [9] = assay: Bactericidal activity against Salmonella typhimurium MTCC 1251 after 24 hrs by two fold dilution method; assay type: functional, Salmonella enterica subsp. enterica serovar Typhimurium; conditions: Salmonella enterica, MTCC 1251, 24 h; how it was run: as §2
[10] = test system: Salmonella enterica subsp. enterica serovar Paratyphi B; assay: Antimicrobial activity against Salmonella paratyphi B at 1 mg/disc after 24 hrs by disc diffusion assay; assay type: functional; how it was run: as §1
Shigella flexneri [11] = assay: Bactericidal activity against Shigella flexneri MTCC 1457 after 24 hrs by two fold dilution method; assay type: functional; conditions: MTCC 1457, 24 h; how it was run: as §2
Pseudomonas aeruginosa [12] = assay: Bactericidal activity against Pseudomonas aeruginosa MTCC 741 after 24 hrs by two fold dilution method; assay type: functional; conditions: MTCC 741, 24 h; how it was run: as §2
Salmonella typhimurium [13] = assay: Antimicrobial activity against Salmonella typhimurium MTCC 1251 after 24 hrs by two fold dilution method; assay type: functional, Salmonella enterica subsp. enterica serovar Typhimurium; conditions: Salmonella enterica, MTCC 1251, 24 h; how it was run: as §3
Candida albicans [14] = assay: Antimicrobial activity against Candida albicans MTCC 227 at 1 mg/disc after 24 hrs by disc diffusion assay; assay type: functional
[15] = test system: Salmonella enterica subsp. enterica serovar Paratyphi B; assay: Bactericidal activity against Salmonella paratyphi B after 24 hrs by two fold dilution method; assay type: functional; how it was run: as §2
Staphylococcus aureus [16] = assay: Antimicrobial activity against Staphylococcus aureus MTCC 96 at 1 mg/disc after 24 hrs by disc diffusion assay; assay type: functional; how it was run: as §1
Shigella flexneri [17] = assay: Antimicrobial activity against Shigella flexneri MTCC 1457 at 1 mg/disc after 24 hrs by disc diffusion assay; assay type: functional; how it was run: as §1
Proteus vulgaris [18] = assay: Bactericidal activity against Proteus vulgaris MTCC 1771 after 24 hrs by two fold dilution method; assay type: functional; conditions: MTCC 1771, 24 h; how it was run: as §2
Klebsiella aerogenes [19] = assay: Antimicrobial activity against Enterobacter aerogenes MTCC 111 at 1 mg/disc after 24 hrs by disc diffusion assay; assay type: functional; how it was run: as §1
Candida albicans [20] = assay: Antimicrobial activity against Candida albicans MTCC 227 after 48 to 72 hrs by two fold dilution method; assay type: functional
How it was run: (§4)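 Yeast was grown in Sabouraud dextrose broth at 28 °C for 48 h and tested per CLSI reference methods. Two-fold serial dilutions from 1000 to 7.81 µg/mL, compound in DMSO (2%), in 96-well plates, incubated 48–72 h at 28 °C. MIC was the lowest concentration with no visible fungal growth. Ketoconazole was the positive control.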

Klebsiella pneumoniae [21] = assay: Bactericidal activity against Klebsiella pneumoniae MTCC 109 after 24 hrs by two fold dilution method; assay type: functional; conditions: MTCC 109, 24 h; how it was run: as §2
Malassezia pachydermatis [22] = assay: Antimicrobial activity against Malassezia pachydermatis at 1 mg/disc after 24 hrs by disc diffusion assay; assay type: functional
Malassezia pachydermatis [23] = assay: Antimicrobial activity against Malassezia pachydermatis after 48 to 72 hrs by two fold dilution method; assay type: functional; how it was run: as §4
Shigella flexneri [24] = assay: Antimicrobial activity against Shigella flexneri MTCC 1457 after 24 hrs by two fold dilution method; assay type: functional; conditions: MTCC 1457, 24 h; how it was run: as §3
Staphylococcus aureus [25] = assay: Bactericidal activity against Staphylococcus aureus MTCC 96 after 24 hrs by two fold dilution method; assay type: functional; conditions: MTCC 96, 24 h; how it was run: as §2
Bacillus subtilis [26] = assay: Antimicrobial activity against Bacillus subtilis MTCC 441 after 24 hrs by two fold dilution method; assay type: functional; conditions: MTCC 441, 24 h; how it was run: as §3
Bacillus subtilis [27] = assay: Bactericidal activity against Bacillus subtilis MTCC 441 after 24 hrs by two fold dilution method; assay type: functional; conditions: MTCC 441, 24 h; how it was run: as §2
Pseudomonas aeruginosa [28] = assay: Antimicrobial activity against Pseudomonas aeruginosa MTCC 741 at 1 mg/disc after 24 hrs by disc diffusion assay; assay type: functional; how it was run: as §1
Pseudomonas aeruginosa [29] = assay: Antimicrobial activity against Pseudomonas aeruginosa MTCC 741 after 24 hrs by two fold dilution method; assay type: functional; conditions: MTCC 741, 24 h; how it was run: as §3
Salmonella typhimurium [30] = assay: Antimicrobial activity against Salmonella typhimurium MTCC 1251 at 1 mg/disc after 24 hrs by disc diffusion assay; assay type: functional, Salmonella enterica subsp. enterica serovar Typhimurium; how it was run: as §1
Klebsiella aerogenes [31] = assay: Antimicrobial activity against Enterobacter aerogenes MTCC 111 after 24 hrs by two fold dilution method; assay type: functional; conditions: MTCC 111, 24 h; how it was run: as §3
Klebsiella pneumoniae [32] = assay: Antimicrobial activity against Klebsiella pneumoniae MTCC 109 after 24 hrs by two fold dilution method; assay type: functional; conditions: MTCC 109, 24 h; how it was run: as §3
[33] = test system: Salmonella enterica subsp. enterica serovar Paratyphi B; assay: Antimicrobial activity against Salmonella paratyphi B after 24 hrs by two fold dilution method; assay type: functional; how it was run: as §3
Proteus vulgaris [34] = assay: Antimicrobial activity against Proteus vulgaris MTCC 1771 after 24 hrs by two fold dilution method; assay type: functional; conditions: MTCC 1771, 24 h; how it was run: as §3
Staphylococcus aureus [35] = assay: Bactericidal activity against methicillin-resistant Staphylococcus aureus MTCC 96 after 24 hrs by two fold dilution method; assay type: functional; conditions: MTCC 96, 24 h; how it was run: as §2
Malassezia pachydermatis [36] = assay: Fungicidal activity against Malassezia pachydermatis after 48 to 72 hrs by two fold dilution method; assay type: functional
Micrococcus luteus [37] = assay: Antimicrobial activity against Micrococcus luteus MTCC 106 at 1 mg/disc after 24 hrs by disc diffusion assay; assay type: functional; how it was run: as §1
Staphylococcus aureus [38] = assay: Antimicrobial activity against Staphylococcus aureus MTCC 96 after 24 hrs by two fold dilution method; assay type: functional; conditions: MTCC 96, 24 h; how it was run: as §3
Bacillus subtilis [39] = assay: Antimicrobial activity against Bacillus subtilis MTCC 441 at 1 mg/disc after 24 hrs by disc diffusion assay; assay type: functional; how it was run: as §1

SMILES | inhibition zone (IZ) (Staphylococcus aureus [1]) [mm] | MBC (Klebsiella aerogenes [2]) [µg/mL] | MIC (Staphylococcus aureus [3]) [µg/mL] | inhibition zone (IZ) (Klebsiella pneumoniae [4]) [mm] | MIC (Micrococcus luteus [5]) [µg/mL] | MFC (Candida albicans [6]) [µg/mL] | MBC (Micrococcus luteus [7]) [µg/mL] | inhibition zone (IZ) (Proteus vulgaris [8]) [mm] | MBC (Salmonella typhimurium [9]) [µg/mL] | inhibition zone (IZ) [10] [mm] | MBC (Shigella flexneri [11]) [µg/mL] | MBC (Pseudomonas aeruginosa [12]) [µg/mL] | MIC (Salmonella typhimurium [13]) [µg/mL] | inhibition zone (IZ) (Candida albicans [14]) [mm] | MBC [15] [µg/mL] | inhibition zone (IZ) (Staphylococcus aureus [16]) [mm] | inhibition zone (IZ) (Shigella flexneri [17]) [mm] | MBC (Proteus vulgaris [18]) [µg/mL] | inhibition zone (IZ) (Klebsiella aerogenes [19]) [mm] | MIC (Candida albicans [20]) [µg/mL] | other results
CC(C)C[C@@H](C)N[C@@H](C)[C@H](O)c1ccccc1.Cl | 16 | 125 | 62.5 | 16 | 62.5 | 62.5 | 62.5 | 15 | 250 | 13 | 250 | 125 | 125 | 17 | 250 | 17 | 15 | 250 | 14 | 62.5 | MBC (Klebsiella pneumoniae [21]): 62.5 µg/mL; inhibition zone (IZ) (Malassezia pachydermatis [22]): 16 mm; MIC (Malassezia pachydermatis [23]): 62.5 µg/mL; MIC (Shigella flexneri [24]): 125 µg/mL; MBC (Staphylococcus aureus [25]): 125 µg/mL; MIC (Bacillus subtilis [26]): 125 µg/mL; MBC (Bacillus subtilis [27]): 250 µg/mL; inhibition zone (IZ) (Pseudomonas aeruginosa [28]): 17 mm; MIC (Pseudomonas aeruginosa [29]): 62.5 µg/mL; inhibition zone (IZ) (Salmonella typhimurium [30]): 14 mm; MIC (Klebsiella aerogenes [31]): 125 µg/mL; MIC (Klebsiella pneumoniae [32]): 62.5 µg/mL; MIC [33]: 125 µg/mL; MIC (Proteus vulgaris [34]): 125 µg/mL; MBC (Staphylococcus aureus [35]): 125 µg/mL; MFC (Malassezia pachydermatis [36]): 62.5 µg/mL; inhibition zone (IZ) (Micrococcus luteus [37]): 16 mm; MIC (Staphylococcus aureus [38]): 62.5 µg/mL; inhibition zone (IZ) (Bacillus subtilis [39]): 15 mm
COc1ccc([C@H](C)N[C@H](C)[C@@H](O)c2ccccc2)cc1.Cl | 18 | 125 | 62.5 | 17 | 62.5 | 62.5 | 125 | 18 | 250 | 17 | 125 | 250 | 125 | 16 | 250 | 17 | 17 | 125 | 18 | 62.5 | MBC (Klebsiella pneumoniae [21]): 125 µg/mL; inhibition zone (IZ) (Malassezia pachydermatis [22]): 19 mm; MIC (Malassezia pachydermatis [23]): 62.5 µg/mL; MIC (Shigella flexneri [24]): 62.5 µg/mL; MBC (Staphylococcus aureus [25]): 125 µg/mL; MIC (Bacillus subtilis [26]): 62.5 µg/mL; MBC (Bacillus subtilis [27]): 125 µg/mL; inhibition zone (IZ) (Pseudomonas aeruginosa [28]): 14 mm; MIC (Pseudomonas aeruginosa [29]): 125 µg/mL; inhibition zone (IZ) (Salmonella typhimurium [30]): 14 mm; MIC (Klebsiella aerogenes [31]): 62.5 µg/mL; MIC (Klebsiella pneumoniae [32]): 62.5 µg/mL; MIC [33]: 125 µg/mL; MIC (Proteus vulgaris [34]): 62.5 µg/mL; MBC (Staphylococcus aureus [35]): 125 µg/mL; MFC (Malassezia pachydermatis [36]): 62.5 µg/mL; inhibition zone (IZ) (Micrococcus luteus [37]): 19 mm; MIC (Staphylococcus aureus [38]): 62.5 µg/mL; inhibition zone (IZ) (Bacillus subtilis [39]): 18 mm
CC(C)C[C@H](C)N[C@H](C)[C@@H](O)c1ccccc1.Cl | 15 | 250 | 125 | 13 | 250 | 250 | 500 | 14 | 500 | 10 | 500 | 500 | 500 | 13 | 500 | 13 | 10 | 125 | 12 | 250 | MBC (Klebsiella pneumoniae [21]): 250 µg/mL; inhibition zone (IZ) (Malassezia pachydermatis [22]): 12 mm; MIC (Malassezia pachydermatis [23]): 250 µg/mL; MIC (Shigella flexneri [24]): 250 µg/mL; MBC (Staphylococcus aureus [25]): 250 µg/mL; MIC (Bacillus subtilis [26]): 250 µg/mL; MBC (Bacillus subtilis [27]): 250 µg/mL; inhibition zone (IZ) (Pseudomonas aeruginosa [28]): 11 mm; MIC (Pseudomonas aeruginosa [29]): 250 µg/mL; inhibition zone (IZ) (Salmonella typhimurium [30]): 10 mm; MIC (Klebsiella aerogenes [31]): 250 µg/mL; MIC (Klebsiella pneumoniae [32]): 250 µg/mL; MIC [33]: 250 µg/mL; MIC (Proteus vulgaris [34]): 125 µg/mL; MBC (Staphylococcus aureus [35]): 250 µg/mL; MFC (Malassezia pachydermatis [36]): 250 µg/mL; inhibition zone (IZ) (Micrococcus luteus [37]): 13 mm; MIC (Staphylococcus aureus [38]): 250 µg/mL; inhibition zone (IZ) (Bacillus subtilis [39]): 12 mm
